Bioassay records: PubChem BioAssay, Johns Hopkins Ion Channel Center
In the library only some 3.8% were active in any assay of this set; here they are far more common.
KCNK9 inh = inhibitors of human KCNK9 two-pore domain potassium channel. Q9NPC2. B-score at 10 µM. HEK293 KCNK9, FluxOR thallium flux fluorescence; hits give low values. AID 488922. hit rate 1.2% among 310,000;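 active = ratio B-score over 3 SD below the library mean, with starting fluorescence within 5 SD of its mean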;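 also: negative B-score means less thallium flux so channel inhibition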
hERG protect = compounds protecting human hERG from proarrhythmic drug block; AID 1511; CHO-hERG, FluxOR thallium flux, dofetilide IC70 present; Q12809; activation (rescue from dofetilide block), less the hit threshold, % at 10 µM; hit rate 0.51% among 310,000;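 active = activation above the mean of controls blocked by dofetilide plus 5 SD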;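 also: thallium influx through hERG after potassium depolarization seen as dye fluorescence rise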
Kir21 inh = inhibitors of mouse Kir2.1 inward-rectifier potassium channel; P35561; HEK293-Kir2.1, FluxOR thallium flux fluorescence; hits give low values; B-score at 10 µM; hit rate 0.85% among 310,000;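 active = fluorescence ratio B-score at or below minus 3 SD of library scores, with starting-brightness B-score within 2 SD, cut at about -4.2 in these data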;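 also: channel flux triggered by added potassium and thallium sulfate stimulus; B-score of peak minus minimum fluorescence over baseline after thallium stimulus; more negative B-score means stronger Kir2.1 block with less thallium influx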
Target sequence (P35561 whole entry, looked up): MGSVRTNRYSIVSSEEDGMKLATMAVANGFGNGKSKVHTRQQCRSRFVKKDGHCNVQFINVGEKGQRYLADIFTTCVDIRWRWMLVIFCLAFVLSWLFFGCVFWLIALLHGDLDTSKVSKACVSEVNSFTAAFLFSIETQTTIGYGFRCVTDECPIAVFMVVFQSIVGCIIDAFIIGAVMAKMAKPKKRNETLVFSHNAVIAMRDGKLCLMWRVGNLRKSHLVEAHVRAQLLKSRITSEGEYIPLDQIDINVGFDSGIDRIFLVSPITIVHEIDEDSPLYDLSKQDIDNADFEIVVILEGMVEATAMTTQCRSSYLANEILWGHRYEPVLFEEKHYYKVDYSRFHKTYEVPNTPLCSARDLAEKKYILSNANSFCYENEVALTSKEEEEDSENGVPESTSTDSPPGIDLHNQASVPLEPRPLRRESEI
KCNQ1 pot = human KCNQ1 channel potentiation or activation. P51787. CHO-K1 KCNQ1, thallium flux FluxOR fluorescence; hits give high values. B-score at 10 µM. hit rate 0.35% among 310,000. AID 2648;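 active = fluorescence ratio B-score, a plate-corrected score, at least three library SD, with initial intensity B-score within 5 SD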
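System: CHO-K1 cells stably expressing KCNQ1 / Medium: assay buffer for compound exposure, DMSO matched across wells / Reagent: thallium- and potassium-containing depolarizing buffer / Compound: one concentration, matched DMSO / Incubation: 20 min compound pretreatment at room temperature / Measured by: kinetic FluxOR fluorescence, 10 s baseline plus 110 s post-stimulus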
KCNQ1 inh = human KCNQ1 channel inhibition; hit rate 1.3% among 310,000; P51787; B-score at 10 µM; AID 2642; CHO-K1 KCNQ1, FluxOR thallium flux fluorescence; hits give high values;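 active = compounds whose thallium flux B-score, printed positive for inhibition, exceeds three library SD while starting fluorescence stays within three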;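 also: channel opened by potassium depolarization with thallium stimulus after 20 min compound exposure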
KCNK3 inh = human KCNK3 channel inhibition, primary screen; O14649; AID 602410; B-score at 10 µM; hit rate 0.84% among 340,000; CHO-KCNK3 thallium flux, FluxOR fluorescence; hits give low values;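 active = B-score under library mean minus 4 SD, starting fluorescence ratio at most library mean plus 5 SD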;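 also: more negative B-score means stronger inhibition of thallium flux through KCNK3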
Starred values were filed as active, the others as inactive; i = inactive; . = no result shown.

SMILES	KCNK9 inh	hERG protect	Kir21 inh	KCNQ1 pot	KCNQ1 inh	KCNK3 inh
CCn1c(/C=C/Nc2ccccc2)[n+](CC)c2cc(Cl)c(Cl)cc21	i	-28	-7*	i	i	i
Cc1ccc(N(CC(O)CN2CCCCC2)S(=O)(=O)c2ccccc2[N+](=O)[O-])cc1 (centres undefined)	i	-1	0.52	i	i	i
O=C(NN1C(=O)/C(=C/c2cccnc2)SC1=S)C(c1ccccc1)c1ccccc1	i	-17	-0.09	i	6*	i
O=C(Nc1ccccc1)c1cccc(S(=O)(=O)NCc2ccco2)c1	i	7.3*	1.2	i	i	i
O=C1c2ccccc2C(=O)N1CCC(c1ccc(F)cc1)c1ccco1 (centres undefined)	i	-17	-4.8*	i	i	i
CN1CCS/C1=C\C=C1/SC(=S)N(CC(=O)O)C1=O	i	-30	-12	i	11*	i
CCN(CC(=O)Nc1ccc(OC)cc1)CC(=O)Nc1ccc(Cl)cc1F	i	7.3*	0.11	i	i	i
O=S(=O)(Nc1cc(S(=O)(=O)N2CCOCC2)ccc1NCC1CCCO1)c1ccc(F)cc1 (centres undefined)	.	.	.	.	.	i
CC(=O)c1cc(Cl)ccc1OCc1cccc(S(=O)(=O)N2CCOCC2)c1	i	-22	-2.5	i	i	i
Cc1ccc(N=Cc2cc(Cl)cc(Cl)c2O)nc1	i	5.3*	0.14	17*	i	i
O=C(CCCCCCCC(=O)c1ccccc1)c1ccccc1	i	-6	0.45	i	7*	i
O=C(NC1CCCCC1)C(c1cccs1)N(C(=O)Cc1c[nH]c2ccccc12)c1ccc(F)cc1 (centres undefined)	i	-9	0.41	i	i	i
Cc1cccc(OCCCC(=O)Nc2ccc(S(=O)(=O)Nc3nccs3)cc2)c1C	i	-13	-0.25	i	i	i
CC1=C(C)CC(C(=O)NNC(=O)c2cccc(Cl)c2)C(C(=O)O)C1 (centres undefined)	i	-1	-0.06	i	i	i
Cc1ccc(C)c(NC(=O)c2nc(-c3ccccc3)n(-c3ccccc3)n2)c1	i	-11	0.24	i	i	i
Cc1ccc(S(=O)(=O)NCc2ccc(C(=O)NCCCN3CCC(Cc4ccccc4)CC3)cc2)cc1	i	-21	-3.9	i	6*	i
O=S(=O)([N-]c1nc2ccccc2nc1-[n+]1ccc(CCCc2ccccc2)cc1)c1cccs1	-6.8*	-11	-0.42	i	i	i
NC(=O)CSc1nnc(-c2ccccc2F)n1C1CC1	i	-9	-2.1	i	i	i
COc1ccccc1CC(=O)NCCN1CCCCC1	i	-8	0.56	i	i	i
Cc1ccc(C(=O)N2[C@@H]3CN(C)C(=O)[C@@]2(Cc2ccccc2)[C@H]2C(=O)N(Cc4ccccc4)C(=O)[C@@H]32)cc1	.	.	.	.	.	i
O=C(OCc1nnc(-c2ccccc2)o1)c1ccc(Cl)cc1	i	-10	0	i	i	i
Cc1nc(Sc2nnnn2-c2ccccc2)c(C#N)c(C)c1C	i	-10	-4.9*	i	i	i
COC(=O)Cc1c[nH]c2cccc(OCC(O)CN(Cc3ccc([N+](=O)[O-])cc3)C(C)(C)C)c12 (centres undefined)	-7.8*	-11	-1.4	i	i	i
Cc1ccc(S(=O)(=O)N(C)c2ccc(OCC(=O)Nc3nc(-c4ccccc4)cs3)cc2)cc1	-7.2*	-12	0.16	i	i	i
O=C(NCc1ccccc1Cl)C1CCC(CNc2nc(=S)[nH]c3ccccc23)CC1 (centres undefined)	i	5.6*	1.4	i	i	i
SMILES	KCNK9 inh	hERG protect	Kir21 inh	KCNQ1 pot	KCNQ1 inh	KCNK3 inh
O=C(NC(=S)Nc1ccc(C(F)(F)F)cc1)c1csnn1	i	56*	0.2	141*	i	i
CCOC(=O)c1cnn(-c2ccccc2)c1-n1cccc1C(=O)C(=O)N(CC)CC	i	-12	-0.04	i	i	i
CC[C@H]1C(O)C[C@H]2CCN3C(=O)CCC[C@H]1[C@H]23 (some centres undefined)	.	.	.	.	.	i
FC(F)(F)c1ccccc1-n1ccnc1	.	.	.	.	.	i
COc1ccc(/C=N/Nc2nc(Nc3ccccc3)nc(N3CCCCC3)n2)cc1OC	i	-13	0.62	i	7*	i
Cc1ccc(NS(=O)(=O)c2cc(Br)cnc2N)c(Cl)c1	i	-4	-2.1	i	i	i
O=C(NC(Nc1nc2ccc([N+](=O)[O-])cc2s1)(C(F)(F)F)C(F)(F)F)c1cccnc1	i	-17	-5.7*	i	12*	i
CCOC(=O)c1cc(C#N)c(N2CCCC2)nc1-c1ccccc1	i	-1	-0.45	i	i	i
COc1ccc(-n2cnc3ccccc3c2=O)c([N+](=O)[O-])c1	i	5.5*	0.08	i	i	i
Cc1ccc(Cl)cc1NC(=S)NCCCSC1CCCCC1	i	-14	-0.82	i	8*	i
COn1c2c(c3c4no[n+]([O-])c4ccc31)CCCC2	i	-4	-0.25	i	i	i
C/C(=N\OCC(=O)OCC(=O)NC(=O)c1ccccc1)c1ccc2c(c1)OCO2	i	-1	1.4	i	i	i
O=C(O)C1(c2ccccc2)CCN(S(=O)(=O)c2ccccc2)CC1	i	1	-0.99	i	i	i
CC1CCCC(C)N1CCCNC(=O)c1ccc2nc(N3CCCCC3)sc2c1 (centres undefined)	i	-11	-1	i	i	i
CCC(NC(=S)NCc1ccc(F)cc1)c1ccccc1 (centres undefined)	i	-13	-7.4*	i	i	i
Cc1ccc(NC(=O)c2cccc(OCc3c(C)noc3C)c2)c(C)c1	i	-11	0.03	i	i	i
N#C/C(=C(/O)COC(=O)c1ccc(C#N)cc1)c1nc2ccccc2s1	i	-1	0	i	6*	i
CC(=O)C1=C(C)NC(SCc2ccc(C#N)cc2)=C(C#N)C1c1ccco1 (centres undefined)	.	.	.	.	.	i
Cc1ccc(C(NC(=O)C2CCCCC2)c2c(O)ccc3ccccc23)cc1 (centres undefined)	i	-16	0.76	i	9*	i
COc1ccccc1/C=C/C(=O)N1CCN(S(=O)(=O)c2cc(C)ccc2C)CC1	.	.	.	.	.	-8.8*
CC(=O)Oc1cccc(Nc2ncnc3ccccc23)c1	i	-6	-0.89	i	i	i
CCn1cc(CN2CCC(n3nccc3NC(=O)Cc3ccccc3)CC2)c(C)n1	i	-10	-0.31	i	i	i
CC(Oc1ccc(Br)cc1)C(=O)Nc1ccc(S(=O)(=O)N(C)C2CCN(C)CC2)cc1 (centres undefined)	i	-16	-1	10*	i	i
CC1(c2ccccc2)CC(c2ccccc2)=Nc2nonc2N1 (centres undefined)	i	-10	-4.4*	i	i	i
CC(C)(C)c1ccc(-c2nnc(SCCC#N)n2C2CCCC2)cc1	i	-18	0.5	i	6*	i
